High-throughput results as filed in PubChem.
FLuc act counter: affects firefly luciferase, flagging false hits in luciferase stimulation screens. activation factor at 10 µM. 200,000 tested, under 10 active. AID 1027. ATPlite luciferase biochemical, luminescence, 10 min; 0 = ATP-free wells, 1 = DMSO control;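 active = luciferase activation factor, scaled between plate controls, of at least 2 with compound at 10 µM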
Target sequence (P08659 whole entry, looked up): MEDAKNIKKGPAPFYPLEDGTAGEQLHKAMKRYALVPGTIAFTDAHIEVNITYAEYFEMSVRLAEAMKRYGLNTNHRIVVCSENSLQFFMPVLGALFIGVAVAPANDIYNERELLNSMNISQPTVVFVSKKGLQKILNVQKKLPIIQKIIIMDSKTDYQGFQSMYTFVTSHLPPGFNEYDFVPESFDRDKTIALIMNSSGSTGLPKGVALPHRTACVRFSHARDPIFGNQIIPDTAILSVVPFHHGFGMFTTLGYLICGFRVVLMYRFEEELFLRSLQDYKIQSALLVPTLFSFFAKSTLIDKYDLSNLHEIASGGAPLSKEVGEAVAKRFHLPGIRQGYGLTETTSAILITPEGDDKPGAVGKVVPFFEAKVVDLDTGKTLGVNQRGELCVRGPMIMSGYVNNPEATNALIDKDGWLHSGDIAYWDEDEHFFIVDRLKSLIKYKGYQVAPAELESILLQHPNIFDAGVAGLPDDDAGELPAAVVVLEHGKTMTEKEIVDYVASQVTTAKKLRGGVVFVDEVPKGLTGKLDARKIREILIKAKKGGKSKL
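System: cell-free luciferase reagent; medium: PBS as buffer for the ATP substrate; doses: test compounds dosed from 2 mM stocks in 100% DMSO; incubation: 10 min, room temperature; measured by: luminescence from luciferase reaction; read-out: luciferase activation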
APP 5'UTR act: APP 5'UTR luciferase reporter activation | activation, % at 2 µM | 1% of 190,000 active | SH-SY5Y APP 5'UTR luciferase reporter, luminescence; zero percent = DMSO vehicle wells;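 active = activation above a set limit, based on mean plus 3 SD of controls, cut at about 140% in these data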
STAT1 act: STAT1 signaling activation | NIH 3T3 STAT1-luciferase reporter, IFN-gamma, luminescence; 100% = IFN-gamma alone, no compound | activation (% of control), % at 5.5 µM | 2.6% of 200,000 active | AID 932;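 active = activation above the screen-wide mean activation plus 3 SD, cut at about 130% in these data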;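 also: raw ratio to IFN-gamma control signal so 100% means no change and 0% no light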
NF-kB expr up: NF-kB expression increase, human neuronal cells | AID 1239 | NF-kB reporter expression; stronger effect = higher value | 1.6% of 190,000 active | fold change at 12.5 µM; in the data active = fold change above about 3.3
FLuc inh counter: Photinus pyralis luciferase inhibition counter-screen; P08659; ATPLite firefly luciferase biochemical luminescence, 10 min; inhibition, % at 10 µM; 1.5% of 200,000 active; AID 1006;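 active = inhibition above about 50% when tested at 10 µM, limit read from the data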
* = called active by the depositor; · = no result shown. Only some compounds are listed: those with a hit (about 4.1% of all), similar ones and a draw of the others.

SMILES	FLuc act counter	APP 5'UTR act	STAT1 act	NF-kB expr up	FLuc inh counter
Cc1nc2cc(NC(=O)CCS(=O)(=O)c3ccccc3)ccc2s1	0.8	134.8	150.2*	3.19	19.2
Cc1ccnc2nc(C(=O)Nc3ccc4c(c3)OCO4)nn12	0.5	40.1	107.4	4.05*	50.7*
Cc1nc2ccccn2c1-c1nnco1	1.1	11.9	105.7	0.93	-5.9
COc1ccc(-n2nc(C(=O)Nc3ccc4c(c3)OCO4)c3c4ccccc4n(C)c3c2=O)cc1	1	0.1	97.9	·	-3.8
O=C(Nc1ccc(NC(=O)c2cccs2)cc1)c1ccc(Br)o1	1.1	·	108.8	1.04	-7.2
CN(C)c1ccc(-n2cc3c(=O)n(C)c(=O)n(C)c3c2)cc1	0.9	19.9	134.5*	1.33	7.8
O=C(NNC(=O)c1cccc(-n2cnnn2)c1)c1ccccc1	1	0.1	107.6	1.3	-2.2
C=CCOc1c(Cl)cc(CNc2ccc(C)c(Cl)c2)cc1OC	1.1	-91.1	103.2	3.26	-7.5
CN(CCC1CCCCO1)C(=O)CCc1nnc(CCCCc2ccccc2)o1 (stereo not drawn)	1.1	20.7	96.4	1.65	-5.3
CCOc1ccc(C2CC(c3ccc(Br)cc3)Nc3nc(N)nn32)cc1 (stereo not drawn)	·	14.9	100.5	·	·
CCOC(=O)c1[nH]c(C)c(C(=O)Nc2ccccc2F)c1C	1.1	-62.4	123.0	2.05	-7.2
Cc1ccc(/C=c2/sc3n(c2=O)CCCN=3)o1	0.8	28.2	128.7*	2.08	19.4
C1=Nc2ccccc2CN1c1ccccc1	0.9	19.4	130.2*	1.97	13.3
O=S(=O)(NCc1csc(-c2cccnc2)n1)c1cccs1	1.1	-24.6	107.1	0.8	-7.7
N/C(=N\OC(=O)c1ccccc1[N+](=O)[O-])c1ccccn1	0.3	103.6	94.2	3.92*	69.1*
S=C(Nc1ccc(Cl)c(Cl)c1)N1CCOCC1	1	-17.6	103.5	1.26	-1.7
O=C(NCCc1ccc(F)cc1)c1ccc([N+](=O)[O-])cc1	0.8	96.4	137.2*	2.19	19.2
CCN1CCc2c(OCc3ccc(C(=O)OC)o3)cccc2C1=O	1	8.1	98.7	1.42	0.9
CC(=O)C(C(C)=O)C1(O)C(=O)c2ccccc2C1=O	1.1	23.5	96.2	0.87	-8.9
CC(C)Nc1nc(NC(C)C)nc(OCCOC(=O)c2ccccc2)n1	1.1	-19.7	98.8	1.99	-6.6
CCCCNC(=O)c1cc(-c2ccc(F)cc2)on1	0.9	93.1	135.6*	11.5*	9.2
CCn1c(SCC(=O)NC2CCS(=O)(=O)C2)nnc1-c1ccccc1 (stereo not drawn)	1	12.3	102.9	1.19	-4.7
CCOC(=O)c1ccc(N=c2scc(C)n2CC)cc1	0.9	89.5	124.5	4.26*	14.5
OCc1ccccc1OCCOc1ccc(Cl)c2cccnc12	0.9	25.2	108.7	1.38	11.2
Cc1ccc(NC(=O)c2nc[nH]c2C(=O)Nc2ccc(C)cc2)cc1	1.1	-7.4	98.9	1.06	-8.2
SMILES	FLuc act counter	APP 5'UTR act	STAT1 act	NF-kB expr up	FLuc inh counter
CCSc1nnc(NC(=O)C2Cc3ccccc3CN2C(=O)c2ccco2)s1 (stereo not drawn)	1	2.3	95.9	1	0.3
Cc1cc(=O)n2[nH]c(-c3ccc(Cl)cc3)cc2n1	0.7	24.0	143.2*	2.71	32.2
COc1cccc(C=Nc2cccc3c(=O)[nH][nH]c(=O)c23)c1O	0.2	12.4	106.8	1.54	80.3*
CC(C)CC(NC(=O)OC(C)(C)C)C(=O)NC(C(=O)NC(C)C(N)=O)C(C)C (stereo not drawn)	1	13.0	101.4	0.97	-2.3
Cc1ccc(-c2nc(N)sc2C)cc1	1	-9.2	102.4	1.5	2.3
NS(=O)(=O)c1ccc(Oc2ccc(S(N)(=O)=O)cc2)cc1	1.1	15.0	89.0	1.1	-5.1
CC1(C)CC(CCN(Cc2ccccc2)C(=O)c2ccco2)(c2ccccc2)CCO1 (stereo not drawn)	1	-0.3	98.0	0.82	-2.7
COc1ccc2oc(=O)c(-c3nc(C)cs3)cc2c1	0.8	199.3*	134.7*	2.1	16.8
Cc1ccc(C)c(N(CC(=O)Nc2ccc(-c3nc4ccc(C)cc4s3)cc2)S(C)(=O)=O)c1	1	47.9	115.9	1.05	0.0
CCC(=O)Nc1sc(C(=O)Nc2ccccc2F)c(C)c1C(=O)OC	1.1	65.5	131.2*	1.13	-8.9
N#CCn1nnc(-c2ccc3c(c2)OCO3)n1	1	-0.3	100.1	1.11	3.1
O=C(Nc1ccc(N2CCOCC2)c(Cl)c1)c1cccnc1Cl	1	-4.2	105.6	1.13	2.0
Cc1nn(C)cc1CNC(=O)Nc1cccc(Cl)c1	0.8	19.0	118.7	2.12	19.8
CCC(C)(C)NC(=O)C(c1ccc(F)cc1)N(Cc1ccco1)C(=O)CCC(=O)Nc1ccccn1 (stereo not drawn)	1.1	5.3	100.2	0.96	-9.1
COc1ccc(-c2cc(-c3ccc(OC)c(OC)c3)n[nH]2)c(O)c1	0.9	126.6	96.7	4.05*	7.6
CCCCCCCc1ccc(-c2ccc(O)cc2)nc1	0.8	26.6	107.4	1.13	22.8
CCc1nc2ccc(C(=O)Nc3nnc(C)s3)cc2nc1CC	0.8	1.7	98.1	1.24	19.7
NC(=O)c1ccc(NC(=O)COC(=O)CCC(=O)c2ccc(Cl)cc2)cc1	1.1	14.2	102.8	1.11	-5.7
O=C(CSc1nnc(-c2cccs2)n1-c1ccccc1)NCC1CCCO1 (stereo not drawn)	1	-6.5	100.6	1.17	-2.4
CCOC(=O)C1=NN(c2ccccc2)C(c2ccccc2)CC1=O (stereo not drawn)	1	-20.1	105.5	1.19	-3.3
COCCCn1cnc2oc3nc4ccccc4nc3c2c1=O	0.9	166.5*	141.1*	2.32	11.8
COc1ccc(C2(C)NC(=O)N(CC(=O)Nc3ccc(-c4nc5ccc(C)cc5s4)cc3)C2=O)cc1 (stereo not drawn)	0.6	171.0*	143.8*	·	35.2
O=c1c2ccccc2nnn1COc1ccc(Cl)cc1Br	1	80.3	133.0*	1.11	2.7
NC(=O)COc1ccc2oc(-c3ccccc3)cc(=O)c2c1	0.4	40.3	94.5	1.06	56.2*
CC(C)=C1SC(N2CCN(Cc3ccccc3)CC2)=NC1=O	1	12.2	95.2	1.12	-0.4
SMILES	FLuc act counter	APP 5'UTR act	STAT1 act	NF-kB expr up	FLuc inh counter
Cc1ccsc1/C=N/Nc1nc2ccccc2s1	0.4	231.9*	180.9*	10.7*	64.0*
c1ccc(-n2ncc3c2ncn2cnnc32)cc1	1	-2.5	99.3	0.98	2.2
O=C(CSc1nc2ccccc2c(=O)n1NC(=O)c1ccccc1)c1ccc(Cl)cc1	1	157.5*	124.3	2	-1.3
Clc1nc2ccccc2cc1-c1nnn(-c2ccccc2)n1	0.8	112.2	132.9*	5.04*	19.8
O=C(Nc1ccc(Cl)c(Cl)c1)N1CC=CCC1	1	56.5	127.1	3.47*	3.8
COc1ccc(C(=O)Nn2c(SCC(=O)NCC3CCCO3)nc3ccccc3c2=O)cc1 (stereo not drawn)	0.2	56.7	57.0	0.81	82.5*
